In ChEMBL document CHEMBL2203279, “Synthesis and pharmacokinetic profile of rhein- boswellic acid conjugate” (Bioorg Med Chem Lett, 2012):

Key:
Blood [1] = test: Drug uptake in po dosed Wistar rat blood at 4 hrs; type: ADME, organism-based; settings: in vivo
Summary of the method: (§1)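 Overnight-fasted Wistar rats (water allowed) given prodrug 2.5 mg in 0.5 mL saline orally. Blood taken by retro-orbital puncture at intervals over up to 8 h, processed by methanol protein precipitation and centrifugation, and analysed by RP-HPLC for intact prodrug, rhein and boswellic acid, expressed as percent of administered dose.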

[2] = Drug excretion in po dosed Wistar rat feces assessed as rhein up to 24 hrs; type: ADME, organism-based; settings: in vivo
Summary of the method: (§2)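 Wistar rats given prodrug 2.5 mg in 0.5 mL saline orally after overnight fast; urine and feces collected from metabolic cages at intervals over 24 h and pooled. Urine diluted 10-fold and feces 100-fold in phosphate buffer pH 7.4, then analysed by RP-HPLC for intact prodrug, rhein and boswellic acid as percent.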

[3] = Drug excretion in po dosed Wistar rat feces assessed as boswellic acid up to 24 hrs; type: ADME, organism-based; settings: in vivo; summary of the method: as §2
[4] = Drug excretion in po dosed Wistar rat urine up to 24 hrs; type: ADME, organism-based; settings: read-out: Drug excretion; summary of the method: as §2
[5] = Drug excretion in po dosed Wistar rat urine assessed as boswellic acid up to 24 hrs; type: ADME, organism-based; settings: in vivo; summary of the method: as §2
Stomach = test: Metabolic stability in rat stomach homogenate; type: ADME, tissue-based; settings: tissue homogenate
Summary of the method: (§3)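 Prodrug solution in buffer (250 µg/mL) added to rat stomach or small intestinal homogenate pre-equilibrated at 37 ± 0.5 °C. Samples taken at intervals, centrifuged, supernatant filtered and analysed by RP-HPLC at 211 nm for residual prodrug and released rhein/boswellic acid. Rate constant from log residual prodrug vs time slope; triplicate, mean rate constant.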

Plasma = test: Prodrug conversion in 80% human plasma assessed as half life of hydrolysis; type: ADME, cell-free
Summary of the method: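 80% human plasma prepared in 0.05 M phosphate buffer pH 7.4; prodrug methanol stock (250 µg/mL) mixed 1:1 with plasma and incubated at 37 ± 0.5 °C over 7 h. At intervals, centrifuged cold, supernatant protein-precipitated with methanol, recentrifuged, filtered and analysed by RP-HPLC for residual prodrug and released rhein/boswellic acid. Rate constant from log residual prodrug vs time; triplicate.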

Blood [6] = test: Drug uptake in po dosed Wistar rat blood at 6 hrs; type: ADME, organism-based; settings: in vivo; summary of the method: as §1
[7] = Chemical stability of the compound in HCl buffer at pH 1.2; type: physicochemical
Summary of the method: (§4)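 Prodrug (10 mg) incubated in aqueous buffer (HCl pH 1.2 or phosphate pH 7.4) at 37 ± 0.5 °C, stirred at 100 rpm; aliquots withdrawn with medium replacement at intervals up to 7 h. Residual prodrug and released rhein/boswellic acid quantified by RP-HPLC at 211 nm. First-order rate constant from slope of log residual prodrug vs time; triplicate, mean taken.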

[8] = Prodrug conversion in phosphate buffer assessed as half life of hydrolysis at pH 7.4; type: physicochemical; summary of the method: as §4
Intestine = test: Prodrug conversion in rat small intestine homogenate assessed as half life of hydrolysis; type: ADME, tissue-based; settings: tissue homogenate; summary of the method: as §3
Blood [9] = test: Drug uptake in po dosed Wistar rat blood at 7 hrs; type: ADME, organism-based; settings: in vivo; summary of the method: as §1
Blood [10] = test: Drug uptake in po dosed Wistar rat blood at 2 hrs; type: ADME, organism-based; settings: in vivo; summary of the method: as §1
[11] = Drug excretion in po dosed Wistar rat urine assessed as rhein up to 24 hrs; type: ADME, organism-based; settings: in vivo; summary of the method: as §2
[12] = Drug excretion in po dosed Wistar rat feces up to 24 hrs; type: ADME, organism-based; settings: faeces, read-out: Drug excretion; summary of the method: as §2
[13] = n-Octanol-phosphate buffer partition coefficient, log P of the compound at pH 7.4; type: physicochemical
Summary of the method: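 Partition coefficient measured between n-octanol and phosphate buffer pH 7.4, with concentrations read by UV–visible spectrophotometry.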

Blood [14] = test: Prodrug conversion in po dosed Wistar rat blood assessed as rhein production from 4 to 7 hrs; type: ADME, organism-based; settings: in vivo; summary of the method: as §1
Blood [15] = test: Prodrug conversion in po dosed Wistar rat blood assessed as boswellic acid production from 4 to 7 hrs; type: ADME, organism-based; settings: in vivo; summary of the method: as §1
Blood [16] = test: Drug uptake in po dosed Wistar rat blood at 5 hrs; type: ADME, organism-based; settings: in vivo; summary of the method: as §1
Blood [17] = test: Drug uptake in po dosed Wistar rat blood at 3 hrs; type: ADME, organism-based; settings: in vivo; summary of the method: as §1

| Compound | Drug uptake (Blood [1]) [%] | Drug excretion [2] | Drug excretion [3] [%] | dose excreted at 24 h [4] [%] | Drug excretion [5] [%] | Stability (Stomach) | t1/2 (Plasma) [h] | Drug uptake (Blood [6]) [%] | Stability [7] | t1/2 [8] [h] | t1/2 (Intestine) [h] | Drug uptake (Blood [9]) [%] | Drug uptake (Blood [10]) [%] | Drug excretion [11] [%] | dose excreted at 24 h [12] [%] | logD [13] | Drug metabolism (Blood [14]) | Drug metabolism (Blood [15]) | Drug uptake (Blood [16]) [%] | Drug uptake (Blood [17]) [%] |
| --- | --- | --- | --- | --- | --- | --- | --- | --- | --- | --- | --- | --- | --- | --- | --- | --- | --- | --- | --- | --- |
| CC1(C)CC[C@]2(C)CC[C@]3(C)C(=CC[C@@H]4[C@@]5(C)CC[C@@H](O)[C@](C)(C(=O)Oc6cccc7c6C(=O)c6c(OC(=O)[C@@]8(C)[C@H](O)CC[C@@]9(C)[C@H]8CC[C@]8(C)[C@@H]9CC=C9[C@@H]%10CC(C)(C)CC[C@]%10(C)CC[C@]98C)cc(C(=O)O)cc6C7=O)[C@@H]5CC[C@]43C)[C@@H]2C1 | 34.5 | Not Active | 4.59 | 6.2 | 8.9 | Stable | 3.102 | 12 | Stable | 3.205 | 2.672 | 3.4 | 93.6 | 7.1 | 3.1 | 2.57 | Active | Active | 22 | 70.43 |
| O=C(O)c1cc(O)c2c(c1)C(=O)c1cccc(O)c1C2=O [RHEIN] | – | – | – | – | – | – | – | – | – | – | – | – | – | – | – | 0.24 | – | – | – | – |
